Measurements reported in ChEMBL document CHEMBL3526154, “Metabolism, pharmacokinetics, tissue distribution, and stability studies of the prodrug analog of an anti-hepatitis B virus dinucleoside phosphorothioate” (Drug Metab Dispos, 2012).

Columns and labels:
Rattus norvegicus [1] = assay: Drug recovery in female Sprague-Dawley rat at 10 mg/kg, po administered as single dose measured after 24 hrs by liquid scintillation counting analysis; assay type: ADME, organism-based; set-up: dose 10 mg/kg, route oral; details: in vivo
In short: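 Rats got a single i.v. bolus or oral gavage dose of [³⁵S]-prodrug at 5 ml/kg over a 24 h study. Radioactivity in blood, tissues, carcass, urine and feces measured by liquid scintillation counting. Total recovery given as % of administered dose at 24 h.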

[2] = Drug excretion in male Sprague-Dawley rat urine at 10 mg/kg, iv administered as bolus dose measured at 0 to 1 hr post-dose by liquid scintillation counting analysis; assay type: ADME, organism-based; set-up: dose 10 mg/kg, route intravenous; details: in vivo
In short: (§1)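 Single [³⁵S]-prodrug dose to rats, i.v. tail-vein bolus (PEG 400/saline vehicle) or oral gavage (citric acid buffer pH 2.5), 5 ml/kg. Urine and feces collected ~1, 4 and 24 h postdose. Radioactivity counted by liquid scintillation and expressed as % of administered dose. Mean and S.D. from nine rats per sex.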

[3] = Drug excretion in female Sprague-Dawley rat urine at 10 mg/kg, iv administered as bolus dose measured at 0 to 1 hr post-dose by liquid scintillation counting analysis; assay type: ADME, organism-based; set-up: dose 10 mg/kg, route intravenous; details: in vivo; in short: as §1
[4] = Drug excretion in female Sprague-Dawley rat urine at 10 mg/kg, iv administered as bolus dose measured at 1 to 4 hrs post-dose by liquid scintillation counting analysis; assay type: ADME, organism-based; set-up: dose 10 mg/kg, route intravenous; details: in vivo; in short: as §1
[5] = Drug excretion in female Sprague-Dawley rat urine at 10 mg/kg, iv administered as bolus dose measured at 4 to 24 hrs post-dose by liquid scintillation counting analysis; assay type: ADME, organism-based; set-up: dose 10 mg/kg, route intravenous; details: in vivo; in short: as §1
[6] = Drug excretion in female Sprague-Dawley rat urine at 10 mg/kg, iv administered as bolus dose measured at 0 to 24 hrs post-dose by liquid scintillation counting analysis; assay type: ADME, organism-based; set-up: dose 10 mg/kg, route intravenous; details: in vivo; in short: as §1
[7] = Drug excretion in female Sprague-Dawley rat urine at 10 mg/kg, po administered as single dose measured at 0 to 1 hr post-dose by liquid scintillation counting analysis; assay type: ADME, organism-based; set-up: dose 10 mg/kg, route oral; details: in vivo; in short: as §1
[8] = Drug excretion in female Sprague-Dawley rat urine at 10 mg/kg, po administered as single dose measured at 1 to 4 hrs post-dose by liquid scintillation counting analysis; assay type: ADME, organism-based; set-up: dose 10 mg/kg, route oral; details: in vivo; in short: as §1
[9] = Drug excretion in female Sprague-Dawley rat urine at 10 mg/kg, po administered as single dose measured at 4 to 24 hrs post-dose by liquid scintillation counting analysis; assay type: ADME, organism-based; set-up: dose 10 mg/kg, route oral; details: in vivo; in short: as §1
[10] = Drug excretion in female Sprague-Dawley rat urine at 10 mg/kg, po administered as single dose measured at 0 to 24 hrs post-dose by liquid scintillation counting analysis; assay type: ADME, organism-based; set-up: dose 10 mg/kg, route oral; details: in vivo; in short: as §1
[11] = Drug excretion in male Sprague-Dawley rat feces at 10 mg/kg, iv administered as bolus dose measured at 1 to 4 hrs post-dose by liquid scintillation counting analysis; assay type: ADME, organism-based; set-up: dose 10 mg/kg, route intravenous; details: in vivo; in short: as §1
Rattus norvegicus [12] = assay: Cmax in male Sprague-Dawley rat at 10 mg/kg, iv administered as bolus dose by liquid scintillation counting analysis; assay type: ADME, organism-based; set-up: dose 10 mg/kg, route intravenous; details: in vivo
In short: (§2)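 Single dose of [³⁵S]-labelled prodrug to rats, i.v. tail-vein bolus in 25% PEG 400/75% saline or oral gavage in 0.05 M citric acid buffer pH 2.5, 5 ml/kg. Retro-orbital blood into EDTA at 1, 4 or 24 h; plasma by centrifugation. Radioactivity by liquid scintillation counting as µg-Eq/ml. Noncompartmental sparse-sampling analysis gives Cmax and AUC; nine rats per sex.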

Rattus norvegicus [13] = assay: AUC in male Sprague-Dawley rat at 10 mg/kg, iv administered as bolus dose by liquid scintillation counting analysis; assay type: ADME, organism-based, Plasma; set-up: dose 10 mg/kg, route intravenous; details: in vivo; in short: as §2
[14] = Drug excretion in male Sprague-Dawley rat feces at 10 mg/kg, po administered as single dose measured at 1 to 4 hrs post-dose by liquid scintillation counting analysis; assay type: ADME, organism-based; set-up: dose 10 mg/kg, route oral; details: in vivo; in short: as §1
[15] = Drug excretion in male Sprague-Dawley rat feces at 10 mg/kg, po administered as single dose measured at 4 to 24 hrs post-dose by liquid scintillation counting analysis; assay type: ADME, organism-based; set-up: dose 10 mg/kg, route oral; details: in vivo; in short: as §1
[16] = Drug excretion in male Sprague-Dawley rat feces at 10 mg/kg, po administered as single dose measured at 0 to 24 hrs post-dose by liquid scintillation counting analysis; assay type: ADME, organism-based; set-up: dose 10 mg/kg, route oral; details: in vivo; in short: as §1
[17] = Drug excretion in female Sprague-Dawley rat feces at 10 mg/kg, po administered as single dose measured at 1 to 4 hrs post-dose by liquid scintillation counting analysis; assay type: ADME, organism-based; set-up: dose 10 mg/kg, route oral; details: in vivo; in short: as §1
Liver [18] = assay: Drug uptake in Sprague-Dawley rat liver at 10 mg/kg, iv administered as bolus dose measured at 1 to 24 hrs post-dose by liquid scintillation counting analysis; assay type: ADME, organism-based; set-up: dose 10 mg/kg, route intravenous; details: in vivo
In short: (§3)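 [35S]-labelled prodrug given once to rats, iv bolus via tail vein (25% PEG 400/75% saline) or oral gavage (0.05 M citric acid buffer, pH 2.5), 5 ml/kg. Rats euthanised at 1, 4 or 24 h. Liver, lung, kidney, heart, brain, spleen, tail and retro-orbital plasma were collected. Samples were homogenised and solubilised, and radioactivity was counted by liquid scintillation. Values are µg-equivalent/ml or g and % of dose.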

Kidney [19] = assay: Drug uptake in Sprague-Dawley rat kidney at 10 mg/kg, iv administered as bolus dose measured at 1 to 24 hrs post-dose by liquid scintillation counting analysis; assay type: ADME, organism-based; set-up: dose 10 mg/kg, route intravenous; details: in vivo
In short: (§4)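 Single i.v. tail-vein bolus or oral gavage of [³⁵S]-prodrug to rats, 5 ml/kg. Euthanised by i.p. pentobarbital overdose at 1, 4 or 24 h. Retro-orbital blood collected; liver, lung, kidney, heart, brain and spleen frozen. Tissues homogenised, solubilised and counted by liquid scintillation. Radioactivity given as µg-Eq/g and % of dose.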

Liver [20] = assay: Drug uptake in Sprague-Dawley rat liver at 10 mg/kg, po administered as single dose measured at 4 hrs post-dose by liquid scintillation counting analysis; assay type: ADME, organism-based; set-up: dose 10 mg/kg, route oral; details: in vivo; in short: as §3
Plasma = assay: Drug uptake in Sprague-Dawley rat plasma at 10 mg/kg, po administered as single dose measured at 4 hrs post-dose by liquid scintillation counting analysis; assay type: ADME, organism-based; set-up: dose 10 mg/kg, route oral; details: in vivo; in short: as §3
Kidney [21] = assay: Drug uptake in Sprague-Dawley rat kidney at 10 mg/kg, po administered as single dose measured at 4 hrs post-dose by liquid scintillation counting analysis; assay type: ADME, organism-based; set-up: dose 10 mg/kg, route oral; details: in vivo; in short: as §3
Nucleic Acid = assay: Ratio of drug level in liver to plasma in female Sprague-Dawley rat at 10 mg/kg, iv administered as bolus dose measured after 1 hr by liquid scintillation counting analysis; assay type: ADME, organism-based; set-up: dose 10 mg/kg, route intravenous; details: other tissue
In short: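 Rats received a single iv bolus of the [35S]-labelled prodrug via tail vein in 25% PEG 400/75% saline, 5 ml/kg. Liver (solubilised homogenate) and plasma (EDTA blood, retro-orbital, just before necropsy) were taken at 1, 4 and 24 h and counted by liquid scintillation. The liver/plasma concentration ratio is the mean at each time point, from nine male and nine female rats.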

Spleen [22] = assay: Drug uptake in Sprague-Dawley rat spleen at 10 mg/kg, iv administered as bolus dose measured at 1 to 24 hrs post-dose by liquid scintillation counting analysis; assay type: ADME, organism-based; set-up: dose 10 mg/kg, route intravenous; details: in vivo; in short: as §3
Brain = assay: Drug uptake in Sprague-Dawley rat brain at 10 mg/kg, iv administered as bolus dose measured at 1 to 24 hrs post-dose by liquid scintillation counting analysis; assay type: ADME, organism-based; set-up: dose 10 mg/kg, route intravenous; details: in vivo; in short: as §4
Rattus norvegicus [23] = assay: AUC in male Sprague-Dawley rat at 10 mg/kg, po administered as single dose by liquid scintillation counting analysis; assay type: ADME, organism-based, Plasma; set-up: dose 10 mg/kg, route oral; details: in vivo; in short: as §2
Rattus norvegicus [24] = assay: AUC in female Sprague-Dawley rat at 10 mg/kg, po administered as single dose by liquid scintillation counting analysis; assay type: ADME, organism-based, Plasma; set-up: dose 10 mg/kg, route oral; details: in vivo; in short: as §2
Spleen [25] = assay: Drug uptake in Sprague-Dawley rat spleen at 10 mg/kg, po administered as single dose measured at 1 to 24 hrs post-dose by liquid scintillation counting analysis; assay type: ADME, organism-based; set-up: dose 10 mg/kg, route oral; details: in vivo; in short: as §3

Question: Which results are given for CO[C@@H]1[C@H](OP(=O)(OC[C@H]2O[C@@H](n3cnc4c(N)ncnc43)C[C@@H]2O)[35S]COC(=O)OC(C)C)[C@@H](CO)O[C@H]1n1ccc(=O)[nH]c1=O (stereo partly drawn)?
Answer: Drug recovery (Rattus norvegicus [1]): 80.4%; Drug excretion [2]: 22.83%; Drug excretion [3]: 15.81%; Drug excretion [4]: 6.34%; Drug excretion [5]: 36.79%; Drug excretion [6]: 58.94%; Drug excretion [7]: 0.16%; Drug excretion [8]: 2.04%; Drug excretion [9]: 34.78%; Drug excretion [10]: 36.88%; Drug excretion [11]: 0.01%; Cmax (Rattus norvegicus [12]): 6.51 ugequiv/ml; AUC (Rattus norvegicus [13]): 53.58 ugequiv.h/ml; Drug excretion [14]: 0.01%; Drug excretion [15]: 35.71%; Drug excretion [16]: 35.71%; Drug excretion [17]: 0.08%; Drug uptake (Liver [18]): Active; Drug uptake (Kidney [19]): Active; Drug uptake (Liver [20]): Active; Drug uptake (Plasma): Active; Drug uptake (Kidney [21]): Active; Ratio (Nucleic Acid): 3.89; Drug uptake (Spleen [22]): <= 0.5%; Drug uptake (Brain): <= 0.5%; AUC (Rattus norvegicus [23]): 26.86 ugequiv.h/ml; AUC (Rattus norvegicus [24]): 27.37 ugequiv.h/ml; Drug uptake (Spleen [25]): <= 0.5%
